In PubChem BioAssay:
A number with no mark means an inactive call. Records with an inconclusive call do not appear. Activity calls are given as the source filed them.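 How the source made its calls, unless noted: active means viability at or below 27.92% in each of two runs, the all-compound median minus 4 SD; inconclusive means no clear call, values can overlap the other calls; inactive means the rest.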

Tests used:
[1] = OD615 S. cerevisiae growth inhibition, permissive medium, pilot counter-assay, permissive growth control for S. cerevisiae lifespan shortening project (AID 705;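 active means growth inhibition above 25% in both replicates, a cutoff set 3 SD above the mean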); details: OD615, 24 h, at 10 µM, active compounds read high
Procedure, shortened: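 Timing: 24 h exposure, 30 °C / Material: Saccharomyces cerevisiae strain carrying genetically modified DeaD replicative-lifespan system / Signal: OD at 615 nm / Compound: 10 µM single dose, 0.25% DMSO / Medium: SC raffinose/galactose permissive medium / Evaluation: reduction in yeast growth (OD615)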

[2] = Restrictive medium S. cerevisiae growth inhibition, OD615, pilot screen of yeast lifespan reduction project, restrictive growth control (AID 706;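 active means growth inhibition above a set limit, 3 SD over mean compound inhibition, in both replicates, cut at about 43% in these data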;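 further: modified DeaD lifespan yeast strain shifted to restrictive glucose medium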); details: OD615, 48 h, at 10 µM, active compounds read high
Procedure, shortened: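 System: Engineered S. cerevisiae DeaD strain | Detection: OD615 | Buffer or medium: CSMM-D glucose medium | Doses: 10 µM compound, 0.25% DMSO | Timing: 4 h pre-growth plus 48 h compound exposure, 30 °C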

[3] = viability gain of MRP-1-high H69AR cells under doxorubicin, pilot screen, MRP-1 activator project, CellTiter-Glo, duplicate (AID 807;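 active means viability increase at or above a cutoff of the median across tested compounds plus 3 SD, cut at about 8.5% in these data, passing the limit was not always enough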;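 further: compound pretreatment 18-22 h then 72 h combined with doxorubicin; 0% = doxorubicin alone and 100% = vehicle without doxorubicin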); details: H69AR viability with doxorubicin, CellTiter-Glo luminescence; at 10 µM; active compounds read high
[4] = growth suppression of beta-catenin knockout HCT116, pilot screen, human colon tumor cells (AID 823;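 active means cell viability at or below a set limit in both duplicate runs, the limit being the all-compound median minus 4 SD, cut at about 23% in these data, passing the limit was not always enough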;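 further: 0% = wells killed by 20 µM Hyamine and 100% = untreated DMSO cell wells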); details: CellTiter-Glo, 60 h, at 10 µM, active compounds read low
[5] = growth suppression of PTEN-deleted HCT116, pilot screen, cell-based, HCT116 clonal line, CellTiter-Glo (AID 824); details: 60 h, at 10 µM, active compounds read low;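 further: 0% = 20 µM Hyamine control and 100% = vehicle cell control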
[6] = inhibitors of the yeast RAM network, pilot screen, dse1pr::URA3 reporter, 5-FOA selection (AID 869;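 active means inhibition over a set limit, the all-compound mean plus 3 SD, in both replicate runs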;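 further: 0% = DMSO wells with no growth and 100% = 10 µM 1-NA-PP1 with full growth; RAM network block rescues cells from 5-FOA so hits raise OD615 growth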); details: S. cerevisiae dse1pr::URA3 5-FOA growth, OD615, 2 d; at 10 µM; active compounds read high; strain carries analog-sensitive mutant Cbk1 kinase
[7] = RAM signaling pathway blockade in yeast – S. cerevisiae, Pdr1DBD-CYC8 efflux-inhibited sensitized strain, primary screen (AID 1298;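 active means RAM network inhibition above 8.4% in each of two replicates, 3 SD over the compound average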;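 further: 0% = DMSO untreated cells without growth and 100% = 10 µM 1-NA-PP1 full growth; higher means more yeast growth rescued from 5-FOA killing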); details: S. cerevisiae cbk1-as DSE1-URA3 strain, 5-FOA growth OD615, 2 d; at 50 µM; active compounds read high

Row | Structure (SMILES) | growth inhibition [1] [%] | growth inhibition [2] | viability increase [3] [%] | viability [4] [%] | viability [5] [%] | inhibition [6] [%] | RAM network inhibition [7] [%]
1 | CCc1nn(CC(=O)NCCCN2CCCC2=O)c(=O)c2cc3sccc3n12 | -8.81 | -16.4% | -2.31 | 112 | 108 | 1.91 | 0.36
2 | COc1ccc(OCC(=O)Nc2ccccc2OC)cc1 | 11.4 | 7.31% | -4.87 | 105 | 101 | 0.82 | -2.32
3 | Cc1cc(C(=O)Nc2ccc3c(c2)OCCO3)co1 | -4.03 | 5.26% | -0.16 | 96.7 | 92.1 | 0.06 | -0.41
4 | c1ccc(-c2nnn(C34CC5CC(CC(C5)C3)C4)n2)cc1 | -4.34 | -0.125% | 0.19 | 90.8 | 84.9 | 0.215 | 5.67
5 | CC(Sc1ccc2nnc(-c3ccc(F)cc3)n2n1)C(=O)O (stereo not given) | 8.21 | 52.5% (active) | -1.09 | 100 | 94.2 | 1.28 | 1.27
6 | O=C(Nc1nc(-c2ccc3c(c2)OCO3)cs1)C1COc2ccccc2O1 (stereo not given) | 0.51 | 3.12% | 1.56 | 99.8 | 88.9 | 2.81 | 4.11
7 | COc1cc(NC(=O)C2CCCN2C(=O)C2CCC(C)CC2)cc(OC)c1OC (stereo not given) | -6.57 | -3.52% | -1.44 | 96.3 | 93.2 | 2.65 | 1.46
8 | CCc1nnc(NC(=O)CN2CCOCC2)s1 | -2.81 | -19.4% | -1.62 | 95.8 | 101 | 1.18 | 6.14
9 | Nc1ccc(SC(F)(F)F)cc1C(=O)c1ccccc1 | -6.7 | -13.2% | -0.99 | 74 | 70.4 | -2.23 | 3.77
10 | COCc1cc(C)nc2sc3c(=O)n(Cc4ccco4)nnc3c12 | -8.08 | -13.3% | -1.93 | 100 | 90.7 | 4.2 | 4.8
11 | COc1cccc(NS(=O)(=O)c2nc3nc(C)cc(C)n3n2)c1 | -10.2 | -2.87% | -1.57 | 108 | 98.9 | 2.01 | -1
12 | COC(=O)CCc1n[nH]c(=O)[nH]c1=O | 3.66 | 9.25% | 0.89 | 106 | 102 | 0.54 | -0.87
13 | O=C(CN1CCOc2ccccc21)NCc1ccc(Cl)cc1 | -36.4 | -1.02% | -6.71 | 90.8 | 81.6 | 0.665 | -0.68
14 | COc1ccccc1NC(=O)c1ccc(N)cc1 | -2 | -2.66% | 0.45 | 105 | 103 | 2.87 | 2.74
15 | Cc1cccc(-n2ncc3c(Nc4ccc(F)cc4)ncnc32)c1 | -11.3 | -5.18% | 2.21 | 106 | 95.4 | 3.18 | 1.56
16 | CCn1c(C2CC(=O)N(Cc3ccccc3)C2)nc2ccccc21 (stereo not given) | 7.85 | 7.52% | -2.06 | 102 | 91.3 | -0.3 | 4.25
17 | Cn1c(Cn2c(=O)sc3ccccc32)nnc1SCC(=O)NCc1ccco1 | 0.17 | 8.09% | -4.73 | 109 | 104 | 1.93 | 6.92
18 | COc1ccc2c(c1OC)C(=O)OC2Nc1ccccn1 (stereo not given) | 10.3 | -7.84% | -2.18 | 102 | 99.7 | 1.34 | 1.17

Row | Structure (SMILES) | growth inhibition [1] [%] | growth inhibition [2] | viability increase [3] [%] | viability [4] [%] | viability [5] [%] | inhibition [6] [%] | RAM network inhibition [7] [%]
19 | Cc1[nH]c(=O)[nH]c(=O)c1S(=O)(=O)N1CCCC(C(=O)N2CCC(Cc3ccccc3)CC2)C1 (stereo not given) | -7.81 | -8.27% | 0.94 | 100 | 101 | 0.385 | 3.66
20 | O=C(CCCc1ccccc1)NCc1cn2ccsc2n1 | -8.33 | 6.95% | 0.97 | 103 | 105 | 1.31 | 5.11
21 | CCc1nc(C)cn1S(=O)(=O)c1ccc(Cl)c(Cl)c1Cl | -6.5 | -13.9% | -0.17 | 99.3 | 98.7 | 0.805 | 7.3
22 | O=C(C1CCN(c2ncnc3c2sc2cccc(F)c23)CC1)N1CCOCC1 | 0.06 | 2.17% | -6.73 | 77.2 | 76.8 | 3.08 | 1.81
23 | COC(=O)c1ccccc1NC(=O)CSc1nc(N)cc(N)n1 | -11.6 | 5.95% | -2.46 | 94.1 | 98.3 | 0.39 | -0.05
24 | CCCC(=O)C1=C(O)C(C(=O)OC)C(C)(C)CC1=NC (stereo not given) | -14.5 | -12.3% | 0.12 | 95.3 | 94.9 | 0.54 | 0.46
25 | CCC(CC)C(=O)N1c2ccc(F)cc2CCC1C (stereo not given) | -16.6 | -10.7% | -0.23 | 95.3 | 93.9 | 1.31 | 1.96
26 | Cc1ccc(C2c3c(oc4ccc(C)cc4c3=O)C(=O)N2CCCN2CCOCC2)cc1 (stereo not given) | -8.48 | -3.63% | -5.72 | 77.3 | 84.1 | 0.99 | -1.21
27 | O=C(Cn1cnc2c(nnn2-c2ccccc2)c1=O)N1CCOCC1 | -5.42 | -7.92% | 0.78 | 104 | 104 | -0.26 | 0.26
28 | CN(C(=O)c1cnc2n(c1=O)CCS2)C1CCCCC1 | -9.04 | -5.85% | -0.01 | 105 | 110 | 1.5 | 3.96
29 | NC(=O)C1CCN(C(=O)CN(c2cccc(C(F)(F)F)c2)S(=O)(=O)c2ccccc2)CC1 | -10.2 | -14.5% | -1.48 | 99.7 | 94.7 | 2.27 | 4.31
30 | c1cncc(-c2nc3ccccn3c2Nc2ccc3c(c2)OCCO3)c1 | -1.86 | 9.11% | -2.32 | 99.6 | 94.4 | 1.04 | 4.54
31 | CC(C)(C)NC(=O)C1CN(S(=O)(=O)c2ccccc2)CCN1S(=O)(=O)c1ccccc1 (stereo not given) | 5.33 | -4.14% | -1.07 | 97.3 | 97.1 | 2.74 | 2.81
32 | CCCCOc1ccccc1C1C(C(=O)OC)=CN(CC)C=C1C(=O)OC | -6.49 | 0.595% | -5.35 | 73.8 | 70.9 | 3.23 | 6.73
33 | CCCC(=O)c1c(NC)cc(C)oc1=O | -7.03 | 4.71% | -0.53 | 97.2 | 92.2 | 0.62 | 3.99
34 | CCOC(=O)c1ccc(CSc2n[nH]c(C)n2)o1 | -3.09 | -7.67% | -2.58 | 97.7 | 96.7 | -1.18 | 1.95
35 | CCOC(=O)C1CCN(C(=O)CN(c2ccc(OC)cc2)S(=O)(=O)c2c(C)nn(C)c2C)CC1 | -3.58 | -3.18% | -0.02 | 98.7 | 104 | 1.46 | 2.69
